Assay [1] concerns MDA-MB-231. Kind of assay: Induction of DNA damage in human MDA-MB-231 cells assessed as increase in Chk2 protein expression at 3 to 9 uM measured after 48 hrs by western blot analysis. The settings on record: dose 3-9 µM. The format is functional, cell-based. A digest of the protocol: (§1)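 Cells exposed to graded concentrations for 48 h, then proteins extracted. Run on SDS-PAGE (5–15% gels) and transferred to nitrocellulose. Blocked 2 h in 5% nonfat milk in PBS/0.1% Tween 20, primary antibody overnight at 4 °C, biotin-conjugated secondary 1 h. Visualized on X-ray film with densitometric quantitation; three independent experiments.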

Assay [2] relates to MDA-MB-231. Kind of assay: Induction of apoptosis in human MDA-MB-231 cells assessed as increase in cleaved caspase 9 protein expression at 3 to 9 uM measured after 48 hrs by western blot analysis. In kind it is functional, cell-based. The settings on record: dose 3-9 µM. The method, boiled down:
(§2)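 MCF-7 and MDA-MB-231 breast cancer cells treated 48 h with a concentration series, then lysed for protein. SDS-PAGE on 5–15% gels, transfer to nitrocellulose. Blocked 2 h in 5% nonfat milk/PBS-0.1% Tween 20, primary antibodies overnight at 4 °C, biotin-conjugated secondary 1 h. X-ray film detection with densitometric quantification.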
A general note: In western blotting, separated proteins are transferred to a membrane and probed.

In assay [3] the test system is MCF7. The assay can be described thus: Induction of mitochondrial membrane potential loss in human MCF7 cells assessed as green fluorescence intensity at 1 uM measured after 48 hrs by JC1 staining-based flow cytometry analysis (reference value: 8.1 %). The format is functional.
The test system of assay [4] is MCF7. Kind of assay: Antiproliferative activity against human MCF7 cells assessed as reduction in cell viability at 0.06 to 16 uM measured after 24 to 72 hrs by MTT assay. In kind it is functional, cell-based. The settings on record: dose 0.06-16 µM, time 24-72 hrs. The method, boiled down:
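MTT viability time course on the breast cancer cells with increasing compound concentrations for 24, 48 and 72 h. Cells seeded at 3000/well and allowed 12 h before treatment. MTT (5 mg/mL solution) applied for 4 h, crystals dissolved in DMSO, absorbance read at 570/630 nm. Viability expressed relative to untreated cells.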
(In general: Tetrazolium assays rely on reduction of a dye to a coloured formazan, in cell work by metabolically active cells.)

Assay [5] concerns MDA-MB-231. The assay can be described thus: Induction of G2/M phase cell cycle arrest in human MDA-MB-231 cells assessed as increase in Cdc25c protein expression at 3 to 9 uM measured after 48 hrs by western blot analysis. In kind it is functional, cell-based. As to conditions: dose 3-9 µM.
Assay [6] concerns MCF7. The assay can be described thus: Induction of apoptosis in human MCF7 cells assessed as increase in cleaved caspase 7 protein expression at 4 uM measured after 48 hrs in presence of cdc25c inhibitor, NSC663284 by western blot analysis. The format is functional, cell-based. The method, boiled down: (§3)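 Four arms per cell line: untreated, test compound, 0.3 µM NSC663284 alone, and combination. Proteins harvested after 48 h and resolved by SDS-PAGE on 5–15% gels, transferred to nitrocellulose. Blocked 2 h in milk/PBS-Tween, primary antibodies overnight at 4 °C, biotin-conjugated secondary. Read on X-ray film with densitometry.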

Assay [7] concerns MCF7. The assay can be described thus: Induction of apoptosis in human MCF7 cells assessed as early apoptotic cells at 4 uM measured after 48 hrs in presence of cdc25c inhibitor, NSC663284 by AnnexinV-FITC/PI staining based flow cytometry (reference value: 0.9%). The format is functional. (In general: In flow cytometry, cells or beads pass a laser one at a time.)
Assay [8] has as its system MDA-MB-231. The assay can be described thus: Induction of apoptosis in human MDA-MB-231 cells assessed as increase in cleaved caspase 7 protein expression at 9 uM measured after 48 hrs in presence of cdc25c inhibitor, NSC663284 by western blot analysis. The format is functional, cell-based. The method, boiled down: as §3
Assay [9] concerns MCF7. The assay can be described thus: Induction of G2/M phase cell cycle arrest in human MCF7 cells assessed as increase in cdc25c protein expression at 1 to 4 uM measured after 48 hrs by western blot analysis. In kind it is functional, cell-based. The settings on record: dose 1-4 µM. A digest of the protocol:
as §1

Assay [10] concerns MDA-MB-231. Kind of assay: Potency index, ratio of 5-FU IC50 to test compound IC50 for anticancer activity against human MDA-MB-231 cells measured after 72 hrs by MTT assay. The format is functional. The method, boiled down:
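MTT assay: 3000 exponentially growing cells per well, 12 h at 37 °C. Medium replaced with compound at a range of concentrations for 72 h. MTT (5 mg/mL stock) added for 4 h, formazan dissolved in DMSO. Absorbance read at 570 nm (reference 630 nm); percent inhibition gives IC50. Index is 5-FU IC50 divided by test-compound IC50.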

Assay [11] concerns MDA-MB-231. The assay can be described thus: Induction of apoptosis in human MDA-MB-231 cells assessed as early apoptotic cells at 6 uM measured after 48 hrs by Annexin V-FITC/propidium iodide staining based flow cytometric analysis (reference value: 1%). In kind it is functional.
In assay [12] the test system is MCF7. The assay can be described thus: Cell cycle arrest in human MCF7 cells assessed as accumulation at G1 phase at 4 uM measured after 48 hrs by propidium iodide staining based flow cytometry (reference value: 70.09 %). The format is functional.
Assay [13] deals with MCF7. The assay can be described thus: Induction of apoptosis in human MCF7 cells assessed as increase in Bax to Bcl2 ratio at 1 to 4 uM measured after 48 hrs by western blot analysis. As to conditions: dose 1-4 µM. The format is functional, cell-based. A digest of the protocol:
as §2

Assay [14] has as its system MCF7. Kind of assay: Induction of apoptosis in human MCF7 cells assessed as increase in cleaved caspase 9 protein expression at 4 uM measured after 48 hrs in presence of cdc25c inhibitor, NSC663284 by western blot analysis. In kind it is functional, cell-based. A digest of the protocol: as §3
The test system of assay [15] is MCF7. The assay can be described thus: Cell cycle arrest in human MCF7 cells assessed as accumulation at G2/M phase at 2 uM measured after 48 hrs by propidium iodide staining based flow cytometry (reference value: 0.01 %). The format is functional.
Assay [16] concerns MDA-MB-231. The assay can be described thus: Induction of G2/M phase cell cycle arrest in human MDA-MB-231 cells assessed as decrease in cyclinB1 protein expression at 3 to 9 uM measured after 48 hrs by western blot analysis. In kind it is functional, cell-based. The settings on record: dose 3-9 µM. A digest of the protocol:
as §1

The next assay concerns MGC-803. The assay can be described thus: Anticancer activity against human MGC-803 cells assessed as inhibition of cell growth measured after 72 hrs by MTT assay. In kind it is functional, cell-based. The settings on record: MGC-803, 72 h. A digest of the protocol:
(§4)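 Cells seeded at 3000 exponentially growing cells/well and incubated 12 h at 37 °C. Medium then replaced with fresh medium containing graded compound concentrations for 72 h; 5-FU positive control. MTT (5 mg/mL solution) added for 4 h, formazan dissolved in DMSO, absorbance read at 570 nm (reference 630 nm). Relative percentage inhibition of viable cells calculated; IC50 reported as mean ± standard deviation.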

Assay [17] relates to MDA-MB-231. The assay can be described thus: Induction of G2/M phase cell cycle arrest in human MDA-MB-231 cells assessed as decrease in p-cdc2 protein expression at 3 to 9 uM measured after 48 hrs by western blot analysis. In kind it is functional, cell-based. The settings on record: dose 3-9 µM. A digest of the protocol:
as §1

Assay [18] deals with MCF7. The assay can be described thus: Induction of apoptosis in human MCF7 cells assessed as late apoptotic cells at 4 uM measured after 48 hrs by Annexin V-FITC/propidium iodide staining based flow cytometric analysis (reference value: 0.6 %). In kind it is functional.
The subject of assay [19] is MCF7. Kind of assay: Cell cycle arrest in human MCF7 cells assessed as accumulation at G2/M phase at 4 uM measured after 48 hrs by propidium iodide staining based flow cytometry (reference value: 0.01 %). In kind it is functional.
Assay [20] concerns MCF7. Kind of assay: Induction of G2/M phase cell cycle arrest in human MCF7 cells assessed as upregulation of p-cdc25c at ser216 residue protein expression at 4 uM measured after 48 hrs by western blot analysis. The format is functional, cell-based. The method, boiled down:
as §1

For assay [21], the system named is MCF7. The assay can be described thus: Induction of apoptosis in human MCF7 cells assessed as reduction in Mcl-1 protein expression at 1 to 4 uM measured after 48 hrs by western blot analysis. In kind it is functional, cell-based. The settings on record: dose 1-4 µM. A digest of the protocol:
as §2

The test system of assay [22] is MDA-MB-231. Kind of assay: Induction of apoptosis in human MDA-MB-231 cells assessed as increase in Bax to Bcl2 ratio at 3 to 9 uM measured after 48 hrs by western blot analysis. The format is functional, cell-based. The settings on record: dose 3-9 µM. The method, boiled down:
as §2

For a further assay, the system named is HeLa. The assay can be described thus: Anticancer activity against human HeLa cells assessed as inhibition of cell growth measured after 72 hrs by MTT assay. In kind it is functional, cell-based. The method, boiled down:
as §4

The values that follow come from ChEMBL document CHEMBL4837218, “Synthesis and in vitro antitumour activity of 4(R)-methyl-3-O-phosphonomethyl-α-l-threose nucleosides” (Eur J Med Chem, 2021).

Structures are written as SMILES. The source made the active and inactive calls. The calls are words filed in the database; no cut-off is given here.

Broadly, the IC50 is the point on the concentration scale where inhibition reaches its midpoint. As to `C[C@H]1O[C@@H](n2cnc3c(N)nc(F)nc32)[C@H](O)[C@H]1OCP(=O)([O-])[O-].[Na+].[Na+]`, the result in the assay on MDA-MB-231 [1], in the assay with MDA-MB-231 [2], with MCF7 [4], with MDA-MB-231 [5], with MCF7 [9] and with MCF7 [13] was Active. Further, the outcome in the assay with MDA-MB-231 [16], in the assay with MDA-MB-231 [17], in the assay on MCF7 [20], in the assay on MCF7 [21] and in the assay with MDA-MB-231 [22] was Active. In addition, the Activity with MCF7 [3] is 9.1%; in the assay with MCF7 [7] it was 8.6%; with MDA-MB-231 [11], 19.1%; with MCF7 [12] it was 41.95%; with MCF7 [15], 17.9%; with MCF7 [18] it was 8.7%. Further, the Activity in the assay with MCF7 [19] came to 26.15%. Also, the outcome in the assay with MCF7 [6], in the assay on MDA-MB-231 [8] and in the assay with MCF7 [14] was inactive. Besides, the “Ratio IC50” value in the assay on MDA-MB-231 [10] is listed as 47. In addition, the figures for the IC50 in the assay with MGC-803 and in the assay on HeLa were 6.18 µM and 6.2 µM, respectively.
